In test [1] the target is Tumour suppressor p53/oncoprotein Mdm2 (Homo sapiens, UniProt Q00987). The test is described as follows: (§1) Inhibition of p53-MDM2 interaction after 1 hr by fluorescence polarization assay. The class given is protein assay.
Test [2] addresses Tumour suppressor p53/oncoprotein Mdm2 (Homo sapiens, UniProt P04637+Q00987). The test is described as §1. The class given is protein assay.
A further test relates to NCI-H1299. In words: Antiproliferative activity against p53 deficient human NCI-H1299 cells after 72 hrs by MTT assay. Particulars: NCI-H1299, 72 h; call rule not given here. The class given is functional, cell-based. An outline of the steps: (§2)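 Cells seeded at 5−6 × 10⁴ per well and cultured 24 h, then exposed in triplicate wells to a range of compound concentrations for 72 h, with 0.1% DMSO as control. MTT (5 mg/mL solution) was added for 4 h at 37 °C, formazan dissolved in DMSO, absorbance read at 570 nm. Drug-free wells served as blanks; IC50 calculated.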
Background: Tetrazolium assays rely on reduction of a dye to a coloured formazan, in cell work by metabolically active cells.

In the next test the test system is U2OS. In words: Antiproliferative activity against human U2OS cells expressing wild type p53 after 72 hrs by MTT assay. It is filed as functional, cell-based. Particulars: Homo sapiens, U2OS, 72 h; read-out: IC50. An outline of the steps: as §2
For a further test, the system named is A549. In words: Antiproliferative activity against human A549 cells expressing wild type p53 after 72 hrs by MTT assay. Particulars: Homo sapiens, A549, 72 h; read-out: IC50. It is filed as functional, cell-based. An outline of the steps:
as §2

The subject of another test is SAOS-2. The test is described as follows: Antiproliferative activity against p53 deficient human Saos2 cells after 72 hrs by MTT assay. The class given is functional, cell-based. To be noted: SAOS-2, 72 h. An outline of the steps: as §2

The values that follow come from ChEMBL document CHEMBL2177011, “Discovery, synthesis, and biological evaluation of orally active pyrrolidone derivatives as novel inhibitors of p53-MDM2 protein-protein interaction” (J Med Chem, 2012).

The structures appear in SMILES notation.

Sequence of Tumour suppressor p53/oncoprotein Mdm2 (Homo sapiens, UniProt Q00987) (P04637 whole entry): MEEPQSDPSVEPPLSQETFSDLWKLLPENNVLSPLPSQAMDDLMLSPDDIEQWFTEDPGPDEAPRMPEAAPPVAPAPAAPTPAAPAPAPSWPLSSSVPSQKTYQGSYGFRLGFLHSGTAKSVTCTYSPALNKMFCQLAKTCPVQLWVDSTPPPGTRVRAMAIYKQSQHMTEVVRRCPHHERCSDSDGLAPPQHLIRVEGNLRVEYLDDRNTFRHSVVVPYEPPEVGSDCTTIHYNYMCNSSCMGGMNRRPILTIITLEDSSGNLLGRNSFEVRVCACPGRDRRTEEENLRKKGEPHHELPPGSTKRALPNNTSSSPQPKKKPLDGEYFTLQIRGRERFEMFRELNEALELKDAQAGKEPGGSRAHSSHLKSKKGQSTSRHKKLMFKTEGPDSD
Sequence of Tumour suppressor p53/oncoprotein Mdm2 (Homo sapiens, UniProt Q00987) (Q00987 whole entry): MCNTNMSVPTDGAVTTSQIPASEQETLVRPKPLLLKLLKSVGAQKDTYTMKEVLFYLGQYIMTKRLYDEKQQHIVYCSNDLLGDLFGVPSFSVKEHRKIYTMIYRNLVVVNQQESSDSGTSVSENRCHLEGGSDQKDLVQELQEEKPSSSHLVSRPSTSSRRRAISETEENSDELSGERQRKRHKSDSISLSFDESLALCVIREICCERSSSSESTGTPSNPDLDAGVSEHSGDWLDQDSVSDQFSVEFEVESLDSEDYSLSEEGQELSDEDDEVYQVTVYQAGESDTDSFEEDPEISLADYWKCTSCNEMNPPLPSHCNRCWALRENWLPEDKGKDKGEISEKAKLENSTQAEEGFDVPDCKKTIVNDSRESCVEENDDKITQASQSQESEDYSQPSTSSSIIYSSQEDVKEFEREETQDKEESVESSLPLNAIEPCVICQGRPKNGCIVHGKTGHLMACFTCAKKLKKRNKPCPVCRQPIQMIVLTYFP
Sequence of Tumour suppressor p53/oncoprotein Mdm2 (Homo sapiens, UniProt P04637+Q00987) (P04637 whole entry): as the sequence (P04637 whole entry) above
Sequence of Tumour suppressor p53/oncoprotein Mdm2 (Homo sapiens, UniProt P04637+Q00987) (Q00987 whole entry): as the sequence (Q00987 whole entry) above

The compound `O=C(C1=C(O)C(=O)N(CCCn2ccnc2)C1c1ccc(Cl)cc1Cl)c1ccccc1` (configuration not stated) gave a Ki in test [1] of 39.4 µM.

Turning to `O=C(C1=C(O)C(=O)N(CCCn2ccnc2)C1c1cccc(O)c1)c1ccccc1` (configuration not stated), in test [2], the Ki entry is “Not Active”.

For the compound `O=C(C1=C(O)C(=O)N(CCCn2ccnc2)C1c1ccc(Cl)cc1)c1ccc2c(c1)OCCO2` (configuration not stated), in test [1], the Ki worked out at 1.37 µM.

Consider `O=C(C1=C(Nc2ccc(Br)cc2)C(=O)N(CCCn2ccnc2)C1c1ccc(Br)cc1)c1ccccc1` (configuration not stated), for which affinity in test [1] was put at a Ki of 0.19 µM. The 50% inhibitory concentration (IC50) stood at 19.2 µM in the test on NCI-H1299, 13 µM in the test on U2OS, 22.2 µM with A549 and 23.8 µM in the test on SAOS-2.

Consider `O=C(C1=C(O)C(=O)N(CCCn2ccnc2)C1c1ccc(Br)cc1)c1ccc(F)cc1` (configuration not stated), for which the Ki in test [1] is 1.46 µM.

Regarding `O=C(C1=C(Nc2ccc(I)cc2)C(=O)N(CCCn2ccnc2)C1c1ccc(Br)cc1)c1ccccc1` (configuration not stated), the affinity in test [1], expressed as Ki, was 0.27 µM. Moreover, the half-inhibitory concentration (IC50) in the test with NCI-H1299 came to 19.4 µM; in the test on U2OS, 12 µM; in the test with A549, 24.5 µM; in the test with SAOS-2, 23.4 µM.

As for `O=C(C1=C(O)C(=O)N(CCCn2ccnc2)C1c1ccccn1)c1ccccc1` (configuration not stated), the Ki entry in test [2] is reported as “Not Active”.

In the case of `O=C(C1=C(O)C(=O)N(CCCn2ccnc2)C1c1ccc(Br)cc1)c1ccccc1[N+](=O)[O-]` (configuration not stated), in test [1], affinity was put at a Ki of 15.3 µM.

In turn, `O=C(CSc1nnc(-c2ccc(O)cc2)n1-c1ccccc1)Nc1ccccc1` came in with a Ki in test [1] of 86 µM.

With `O=C(C1=C(O)C(=O)N(CCCn2ccnc2)C1c1ccc(Br)cc1)c1ccc(Cl)cc1` (configuration not stated), the Ki in test [1] worked out at 0.91 µM.

Turning to `O=C(C1=C(O)C(=O)N(CCCn2ccnc2)C1c1ccc(F)cc1)c1ccccc1` (configuration not stated), affinity in test [1] was put at a Ki of 0.88 µM.

On to `COc1ccc(C2C(C(=O)c3ccccc3)=C(O)C(=O)N2CCCn2ccnc2)cc1` (configuration not stated), for which the inhibition constant Ki result in test [2] was “Not Active”.

On to `Cc1cc(C)cc(C2C(C(=O)c3ccccc3)=C(O)C(=O)N2CCCn2ccnc2)c1` (configuration not stated), for which, in test [1], the Ki was 0.91 µM.

Compound `O=C(C1=C(O)C(=O)N(CCCn2ccnc2)C1c1ccc([N+](=O)[O-])cc1)c1ccccc1` (configuration not stated) yielded a Ki in test [1] of 0.7 µM.

`O=C(C1=C(O)C(=O)N(CCCn2ccnc2)C1c1ccc(Br)cc1)c1ccccc1Cl` (configuration not stated): the Ki result in test [2] is reported as “Not Active”.

Consider `CC(C)(C)c1ccc(C2C(C(=O)c3ccccc3)=C(O)C(=O)N2CCCn2ccnc2)cc1` (configuration not stated), for which the inhibition constant Ki in test [1] was determined as 10.9 µM.

`Cc1ccc(C2C(C(=O)c3ccccc3)=C(O)C(=O)N2CCCn2ccnc2)cc1` (configuration not stated) showed an inhibitory constant (Ki) in test [1] of 0.78 µM.

As to `O=C(C1=C(Nc2cccc(Br)c2)C(=O)N(CCCn2ccnc2)C1c1ccc(Br)cc1)c1ccccc1` (configuration not stated), the Ki in test [1] was 0.15 µM. The IC50 in the test on NCI-H1299 amounted to 11.5 µM; with U2OS, 11.9 µM; with A549, 15.8 µM; in the test with SAOS-2, 9.09 µM.

As to `O=C(C1=C(O)C(=O)N(CCCn2ccnc2)C1c1ccsc1)c1ccccc1` (configuration not stated), the inhibition constant (Ki) result in test [2] is recorded as “Not Active”.

With `O=C(C1=C(O)C(=O)N(CCCn2ccnc2)C1c1ccco1)c1ccccc1` (configuration not stated), the Ki result in test [2] was “Not Active”.

In test [1], `O=C(C1=C(O)C(=O)N(CCCn2ccnc2)C1c1ccccc1Br)c1ccccc1` (configuration not stated) returned a Ki of 0.43 µM.

The compound `c1ccc(CN2CCN(Cc3ccccc3)C2c2cccnc2)cc1` displayed a Ki in test [1] of 1.76 µM.

On to `O=C(C1=C(Nc2ccc(OC(F)(F)F)cc2)C(=O)N(CCCn2ccnc2)C1c1ccc(Br)cc1)c1ccccc1` (configuration not stated), for which the affinity in test [1], expressed as Ki, was 0.12 µM. Also, the IC50 in the test with NCI-H1299 was 11.5 µM; in the test with U2OS, 11.5 µM; in the test with A549, 20.8 µM; in the test on SAOS-2, 17.9 µM.

With `O=C(C1=C(O)C(=O)N(CCCn2ccnc2)C1c1cccnc1)c1ccccc1` (configuration not stated), the inhibition constant Ki entry in test [2] is listed as “Not Active”.

In test [1], `O=C(C1=C(O)C(=O)N(CCCn2ccnc2)C1c1ccc(Br)cc1)c1ccc(I)cc1` (configuration not stated) displayed a Ki of 3.59 µM.

Compound `CCOc1ccc(NC2=C(C(=O)c3ccccc3)C(c3ccc(Br)cc3)N(CCCn3ccnc3)C2=O)cc1` (configuration not stated) returned an inhibition constant (Ki) in test [1] of 0.35 µM. Also, the 50% inhibitory concentration (IC50) in the test with NCI-H1299 came out at 19.9 µM; in the test on U2OS, 26.2 µM; in the test on A549, 20.2 µM; in the test with SAOS-2, 30.9 µM.

`O=C(C1=C(O)C(=O)N(CCCn2ccnc2)C1c1ccc2ccccc2c1)c1ccccc1` (configuration not stated): in test [2], the Ki result is “Not Active”.

Take `O=C(C1=C(Nc2ccc(F)cc2)C(=O)N(CCCn2ccnc2)C1c1ccc(Br)cc1)c1ccccc1` (configuration not stated): the inhibitory constant (Ki) in test [1] amounted to 0.43 µM. The 50% inhibitory concentration (IC50) in the test on NCI-H1299 stood at 25.4 µM; with U2OS, 30 µM; in the test on A549 it was 27.4 µM; with SAOS-2, 32.7 µM.

With `O=C(C1=C(Nc2ccccc2Br)C(=O)N(CCCn2ccnc2)C1c1ccc(Br)cc1)c1ccccc1` (configuration not stated), the inhibition constant Ki in test [1] was 0.15 µM. In addition, the IC50 in the test with NCI-H1299 was determined as 15.6 µM; in the test on U2OS, 16.9 µM; in the test with A549, 20.1 µM; in the test on SAOS-2, 19.6 µM.

The compound `O=C(C1=C(NCc2ccccc2)C(=O)N(CCCn2ccnc2)C1c1ccc(Br)cc1)c1ccccc1` (configuration not stated) registered an inhibitory constant (Ki) in test [1] of 0.47 µM. Moreover, the half-inhibitory concentration (IC50) in the test on NCI-H1299 was 25.3 µM; in the test on U2OS it was 32.5 µM; with A549, 52.8 µM; in the test with SAOS-2, 31.6 µM.

With `O=C(C1=C(O)C(=O)N(CCCn2ccnc2)C1c1ccc(Br)cc1)c1ccc([N+](=O)[O-])cc1` (configuration not stated), in test [1], the Ki was 2.54 µM.

As for `COc1ccc(C(=O)C2=C(O)C(=O)N(c3nccs3)C2c2ccc(C)cc2)cc1` (configuration not stated), the affinity in test [1] corresponds to a Ki of 2.5 µM.

Compound `O=C(C1=C(Nc2ccc(Cl)cc2)C(=O)N(CCCn2ccnc2)C1c1ccc(Br)cc1)c1ccccc1` (configuration not stated) registered a Ki in test [1] of 0.23 µM. Also, the IC50 with NCI-H1299 turned out to be 25 µM; in the test on U2OS, 22.8 µM; with A549, 29.9 µM; with SAOS-2 it was 24.8 µM.

On to `Cc1ccc(C2C(C(=O)c3ccccc3)=C(O)C(=O)N2CCCn2ccnc2)c(C)c1` (configuration not stated), for which affinity in test [1] was put at a Ki of 10.7 µM.

For the compound `O=C(C1=C(Nc2ccccc2)C(=O)N(CCCn2ccnc2)C1c1ccc(Br)cc1)c1ccccc1` (configuration not stated), in test [1], the Ki stood at 0.14 µM. For the same compound, the 50% inhibitory concentration (IC50) with NCI-H1299 was 21.2 µM; in the test with U2OS, 25.7 µM; with A549, 24.1 µM; with SAOS-2, 24.4 µM.

For `O=C(C1=C(O)C(=O)N(Cc2cccnc2)C1c1ccc(Cl)cc1)c1ccccc1` (configuration not stated), the inhibition constant (Ki) in test [1] was determined as 0.57 µM.

In test [1], `O=C(C1=C(O)C(=O)N(CCCn2ccnc2)C1c1ccc(C(F)(F)F)cc1)c1ccccc1` (configuration not stated) registered an inhibitory constant (Ki) of 0.81 µM.

In test [1], `O=C(C1=C(O)C(=O)N(CCCn2ccnc2)C1c1cccc([N+](=O)[O-])c1)c1ccccc1` (configuration not stated) gave a Ki of 0.83 µM.

`O=C(C1=C(O)C(=O)N(CCCn2ccnc2)C1c1ccc(Cl)cc1)c1ccccc1` (configuration not stated) displayed a Ki in test [1] of 23.3 µM.

For the compound `Cc1ccc(NC2=C(C(=O)c3ccccc3)C(c3ccc(Br)cc3)N(CCCn3ccnc3)C2=O)cc1` (configuration not stated), affinity in test [1] was put at a Ki of 0.14 µM. Moreover, the IC50 with NCI-H1299 was 25.8 µM; with U2OS, 24.1 µM; with A549, 29.4 µM; in the test with SAOS-2, 31.9 µM.

`O=C(C1=C(O)C(=O)N(CCCn2ccnc2)C1c1ccc(Br)cc1)c1ccc(Br)cc1` (configuration not stated) returned an inhibition constant Ki in test [1] of 24.9 µM.

As to `O=C(C1=C(O)C(=O)N(CCc2ccccc2)C1c1ccc(Br)cc1)c1cccs1` (configuration not stated), the Ki in test [1] stood at 12 µM.

The compound `O=c1c2cnn(-c3ccccc3)c2nc(Cc2ccccc2)n1Cc1ccccc1` had a Ki in test [1] of 2.13 µM.

In test [1], `COc1ccc(CCN2C(=O)C(O)=C(C(=O)c3cccs3)C2c2ccc(C)cc2)cc1` (configuration not stated) came in with an inhibition constant (Ki) of 48.8 µM.

`C[C@@H](NC1=C(C(=O)c2ccccc2)[C@H](c2ccc(Br)cc2)N(CCCn2ccnc2)C1=O)c1ccccc1`: the half-inhibitory concentration (IC50) in the test on NCI-H1299 came to 17 µM; with U2OS, 30.8 µM; with A549 it was 15.7 µM; in the test with SAOS-2, 13.2 µM.

The Ki is the equilibrium dissociation constant of an inhibitor or competing ligand from its target. The term IC50 denotes the midpoint of a concentration-inhibition curve.
